pIC50: −log10 of the molar value.
Legend:
[1] = Drug uptake in tumor of athymic mouse xenografted with human MCF7 cells at 100 mg/kg, po after 8 hrs; assay type: ADME, organism-based, Neoplasm; set-up: dose 100 mg/kg, route oral; conditions: read-out: Drug uptake
[2] = Plasma concentration in athymic mouse plasma xenografted with human MCF7 cells at 100 mg/kg, po after 4 hrs; assay type: ADME, organism-based; set-up: dose 100 mg/kg, route oral
Method in brief: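 MCF-7 cells (5 × 10^6 in 50% cold HBSS/50% growth-factor-reduced Matrigel) implanted subcutaneously in the hindflank of 5−8-week-old female nude mice. When tumors reached 40−150 mg, mice received a single oral dose. Plasma exposure was measured after dosing, and scheduled takedown was at 4 h.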

Mus musculus [3] = assay: In vivo inhibition of mTORC1-mediated phosphorylation of pS6 at (serine 240/244) in human MCF7 cells xenografted into athymic nude mouse at 100 mg/kg, po after 8 hrs by Western blotting analysis relative to control; assay type: functional; conditions: MCF7, 8 h
Method in brief: (§1)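 MCF-7 cells (DMEM, 10% FBS) were implanted subcutaneously at 5 × 10^6 cells in 50% cold HBSS/50% growth-factor-reduced matrigel into the hindflank of 5−8 week old female nude mice. At tumor size 40−150 mg, mice received a single oral dose of 100 mg/kg. Tumor lysates were pooled per group. Phospho-AKT (S473, T308), p70S6K (T389), S6 (S240/244) and 4E-BP1 (T37/46) were measured by Western blot normalized to α-tubulin.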

Mus musculus [4] = assay: In vivo inhibition of mTORC1-mediated phosphorylation of p70S6K at […] in human MCF7 cells xenografted into athymic nude mouse at 100 mg/kg, po after 16 hrs by Western blotting analysis relative to control; assay type: functional; conditions: MCF7, 16 h; method in brief: as §1
Mus musculus [5] = assay: In vivo inhibition of mTORC2-mediated phosphorylation of AKT at […] in human MCF7 cells xenografted into athymic nude mouse at 100 mg/kg, po after 32 hrs by Western blotting analysis relative to control; assay type: functional; conditions: MCF7, 32 h; method in brief: as §1
Mus musculus [6] = assay: In vivo inhibition of mTORC2-mediated phosphorylation of AKT at […] in human MCF7 cells xenografted into athymic nude mouse at 100 mg/kg, po after 16 hrs by Western blotting analysis relative to control; assay type: functional; conditions: MCF7, 16 h; method in brief: as §1
Mus musculus [7] = assay: In vivo inhibition of mTORC2-mediated phosphorylation of AKT at […] in human MCF7 cells xenografted into athymic nude mouse at 100 mg/kg, po after 8 hrs by Western blotting analysis relative to control; assay type: functional; conditions: MCF7, 8 h
Method in brief: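 Human MCF-7 cells were implanted subcutaneously into the hindflank of female nude mice aged 5−8 weeks, at 5 × 10^6 cells in 50% cold HBSS/50% growth-factor-reduced matrigel. At a tumor size of 40−150 mg, mice got one oral dose. Tumor lysates were pooled per group. Phospho-AKT (T308) was read by Western blot and normalized to α-tubulin.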

[8] = Plasma concentration in athymic mouse plasma xenografted with human PC3 cells at 100 mg/kg, po after 1 hr; assay type: ADME, organism-based, PC-3; set-up: dose 100 mg/kg, route oral
[9] = target: Heat shock protein HSP 90-beta (Homo sapiens, UniProt P08238); assay: Inhibition of HSP90 (unknown origin)
Heat shock protein HSP 90-beta, sequence (P08238 whole entry): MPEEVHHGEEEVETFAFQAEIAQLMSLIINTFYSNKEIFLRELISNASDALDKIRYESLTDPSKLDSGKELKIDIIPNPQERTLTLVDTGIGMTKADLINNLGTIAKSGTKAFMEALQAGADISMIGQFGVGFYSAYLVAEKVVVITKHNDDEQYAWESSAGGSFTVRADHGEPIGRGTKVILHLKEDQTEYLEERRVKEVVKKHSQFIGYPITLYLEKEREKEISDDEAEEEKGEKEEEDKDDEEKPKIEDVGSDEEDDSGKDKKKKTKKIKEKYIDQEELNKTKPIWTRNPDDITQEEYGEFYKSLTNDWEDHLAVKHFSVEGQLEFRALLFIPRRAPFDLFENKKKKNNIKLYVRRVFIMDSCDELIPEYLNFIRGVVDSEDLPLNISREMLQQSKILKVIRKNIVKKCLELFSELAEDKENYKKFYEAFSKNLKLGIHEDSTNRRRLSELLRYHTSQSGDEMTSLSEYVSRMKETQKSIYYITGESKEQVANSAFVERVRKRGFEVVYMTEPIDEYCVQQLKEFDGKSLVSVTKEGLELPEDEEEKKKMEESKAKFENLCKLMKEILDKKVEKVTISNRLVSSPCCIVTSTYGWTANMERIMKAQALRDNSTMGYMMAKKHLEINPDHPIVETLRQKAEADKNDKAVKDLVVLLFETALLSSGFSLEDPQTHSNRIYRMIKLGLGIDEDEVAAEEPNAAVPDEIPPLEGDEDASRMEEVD

Focal adhesion kinase 1 = Focal adhesion kinase 1 (Homo sapiens, UniProt Q05397); assay: Inhibition of FAK (unknown origin)
Focal adhesion kinase 1, sequence (Q05397 whole entry): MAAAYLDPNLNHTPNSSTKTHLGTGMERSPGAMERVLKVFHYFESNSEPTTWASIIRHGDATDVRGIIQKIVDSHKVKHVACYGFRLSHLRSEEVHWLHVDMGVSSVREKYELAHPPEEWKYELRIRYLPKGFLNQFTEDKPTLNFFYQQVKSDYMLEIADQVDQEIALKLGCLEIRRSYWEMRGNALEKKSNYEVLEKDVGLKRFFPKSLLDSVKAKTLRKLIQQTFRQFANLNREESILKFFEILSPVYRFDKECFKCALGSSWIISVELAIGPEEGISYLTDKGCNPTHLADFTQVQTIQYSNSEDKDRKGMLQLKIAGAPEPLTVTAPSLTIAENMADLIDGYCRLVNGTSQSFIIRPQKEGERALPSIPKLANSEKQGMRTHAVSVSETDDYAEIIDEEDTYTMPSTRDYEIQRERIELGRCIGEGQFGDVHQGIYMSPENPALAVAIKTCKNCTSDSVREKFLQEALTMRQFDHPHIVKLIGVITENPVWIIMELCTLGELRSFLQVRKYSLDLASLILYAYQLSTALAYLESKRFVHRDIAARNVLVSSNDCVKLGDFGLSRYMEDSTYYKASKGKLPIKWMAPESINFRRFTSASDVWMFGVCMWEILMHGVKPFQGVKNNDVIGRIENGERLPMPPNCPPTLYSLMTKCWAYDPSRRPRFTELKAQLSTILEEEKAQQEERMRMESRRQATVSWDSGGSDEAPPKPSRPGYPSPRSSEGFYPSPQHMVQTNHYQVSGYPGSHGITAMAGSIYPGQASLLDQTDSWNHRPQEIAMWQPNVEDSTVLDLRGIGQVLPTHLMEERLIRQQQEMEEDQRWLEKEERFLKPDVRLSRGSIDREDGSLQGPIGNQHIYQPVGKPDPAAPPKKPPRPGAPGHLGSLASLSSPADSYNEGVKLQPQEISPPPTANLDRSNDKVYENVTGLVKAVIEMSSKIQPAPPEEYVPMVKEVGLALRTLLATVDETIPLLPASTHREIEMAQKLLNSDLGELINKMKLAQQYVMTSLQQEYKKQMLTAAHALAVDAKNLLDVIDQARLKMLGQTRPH
Method in brief: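 Part of a 141-protein-kinase selectivity panel run either in house or by an outside contract lab. IC50 is reported as the average of at least two determinations.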

[10] = target: Serine/threonine-protein kinase Chk1 (Homo sapiens, UniProt O14757); assay: Inhibition of CHK1 (unknown origin)
Serine/threonine-protein kinase Chk1, sequence (O14757 whole entry): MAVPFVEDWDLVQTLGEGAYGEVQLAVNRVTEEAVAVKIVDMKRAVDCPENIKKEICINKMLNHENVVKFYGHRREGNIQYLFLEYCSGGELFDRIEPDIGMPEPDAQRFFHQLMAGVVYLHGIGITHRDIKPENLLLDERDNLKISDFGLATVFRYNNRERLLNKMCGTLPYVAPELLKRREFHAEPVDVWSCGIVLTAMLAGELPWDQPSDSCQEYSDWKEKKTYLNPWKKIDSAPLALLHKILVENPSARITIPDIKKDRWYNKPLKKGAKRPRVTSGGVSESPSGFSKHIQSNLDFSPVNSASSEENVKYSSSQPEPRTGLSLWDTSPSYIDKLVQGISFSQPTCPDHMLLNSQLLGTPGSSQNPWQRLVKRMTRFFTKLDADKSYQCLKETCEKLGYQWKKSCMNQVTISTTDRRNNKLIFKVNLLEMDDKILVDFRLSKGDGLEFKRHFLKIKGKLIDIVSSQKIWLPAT

[11] = target: Phosphatidylinositol 3-kinase catalytic subunit type 3 (Homo sapiens, UniProt Q8NEB9); assay: Inhibition of VPS34 (unknown origin)
Phosphatidylinositol 3-kinase catalytic subunit type 3, sequence (Q8NEB9 whole entry): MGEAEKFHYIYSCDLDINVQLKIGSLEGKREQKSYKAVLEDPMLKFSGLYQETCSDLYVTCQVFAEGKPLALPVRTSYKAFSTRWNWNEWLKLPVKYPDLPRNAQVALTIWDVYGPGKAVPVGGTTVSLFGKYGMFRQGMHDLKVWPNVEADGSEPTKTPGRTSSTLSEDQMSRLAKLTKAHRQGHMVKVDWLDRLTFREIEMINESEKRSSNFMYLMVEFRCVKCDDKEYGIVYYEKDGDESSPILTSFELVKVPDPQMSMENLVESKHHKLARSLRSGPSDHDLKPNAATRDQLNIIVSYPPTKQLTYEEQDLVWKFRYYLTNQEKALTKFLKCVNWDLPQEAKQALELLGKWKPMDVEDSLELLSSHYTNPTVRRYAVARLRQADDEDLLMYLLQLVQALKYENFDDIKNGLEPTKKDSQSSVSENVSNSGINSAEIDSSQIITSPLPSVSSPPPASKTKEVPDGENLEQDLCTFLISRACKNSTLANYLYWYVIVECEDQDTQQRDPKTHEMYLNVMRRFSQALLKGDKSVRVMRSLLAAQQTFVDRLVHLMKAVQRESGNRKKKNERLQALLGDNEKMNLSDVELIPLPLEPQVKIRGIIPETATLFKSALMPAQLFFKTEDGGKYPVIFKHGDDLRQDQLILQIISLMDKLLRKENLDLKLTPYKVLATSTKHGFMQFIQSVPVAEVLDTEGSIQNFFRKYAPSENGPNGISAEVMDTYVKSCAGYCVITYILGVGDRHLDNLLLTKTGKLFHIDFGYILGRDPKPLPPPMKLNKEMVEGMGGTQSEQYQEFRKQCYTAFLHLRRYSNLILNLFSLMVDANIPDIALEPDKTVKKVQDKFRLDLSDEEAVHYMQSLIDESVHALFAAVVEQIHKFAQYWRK

[12] = Volume of distribution at steady state in CD rat at 3 mg/kg, iv; assay type: ADME, organism-based; set-up: dose 3 mg/kg, route intravenous; conditions: in vivo, read-out: Vdss
[13] = Half life in cynomolgus monkey at 3 mg/kg, iv; assay type: ADME, organism-based, Macaca fascicularis; set-up: dose 3 mg/kg, route intravenous; conditions: in vivo
Method in brief: (§2)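 Single-dose PK: female athymic nude mice (10 mg/kg), female CD rats and male beagle dogs (3 mg/kg), male cynomolgus monkeys (3 mg/kg), given iv and by oral gavage. Solution in EPW (5% ethanol/45% PEG400/water), with 1:2 HCl (m/m) for mouse, rat and dog and 1:1.5 HCl (m/m) for monkey. Plasma levels followed over 24 h.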

[14] = AUC (0 to infinity) in Beagle dog at 3 mg/kg, iv; assay type: ADME, organism-based, Canis lupus familiaris; set-up: time infinity, dose 3 mg/kg, route intravenous; conditions: plasma; method in brief: as §2
[15] = Tmax in athymic nude mouse at 10 mg/kg, po; assay type: ADME, organism-based; set-up: dose 10 mg/kg, route oral; conditions: in vivo
[16] = Cmax in Beagle dog at 3 mg/kg, po; assay type: ADME, organism-based, Canis lupus familiaris; set-up: dose 3 mg/kg, route oral; conditions: in vivo; method in brief: as §2
[17] = Cmax in athymic nude mouse at 10 mg/kg, po; assay type: ADME, organism-based; set-up: dose 10 mg/kg, route oral; conditions: in vivo; method in brief: as §2
Plasma = assay: Plasma concentration in athymic mouse plasma xenografted with human MCF7 cells at 100 mg/kg, po after 24 hrs; assay type: ADME, organism-based; set-up: dose 100 mg/kg, route oral; conditions: in vivo, BLD = below limit of detection
Method in brief: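 MCF-7 cells (5 × 10^6, in 50% cold HBSS/50% growth-factor-reduced matrigel) were implanted subcutaneously in the hindflank of 5–8 week old female nude mice. At 40–150 mg tumour size, mice received a single oral dose of 100 mg/kg, and plasma was sampled at the listed times after dosing.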

Mus musculus [18] = assay: Toxicity in athymic nude mouse assessed as body weight gain at 50 mg/kg, po relative to control; assay type: organism-based; set-up: dose 50 mg/kg, route oral; conditions: in vivo
[19] = Drug uptake in tumor of athymic mouse xenografted with human MCF7 cells at 100 mg/kg, po after 16hrs; assay type: ADME, organism-based, Neoplasm; set-up: dose 100 mg/kg, route oral; conditions: read-out: Drug uptake
[20] = Cmax in athymic nude mouse at 10 mg/kg, iv; assay type: ADME, organism-based; set-up: dose 10 mg/kg, route intravenous; conditions: in vivo; method in brief: as §2
[21] = Metabolic stability in human liver microsomes after 30 mins; assay type: ADME, Microsome; conditions: read-out: Stability
[22] = Plasma protein binding in dog at 5 uM; assay type: ADME, cell-free, Canis lupus familiaris; conditions: read-out: PPB (converted)
Cytochrome P450 2C9 = Cytochrome P450 2C9 (Homo sapiens, UniProt P11712); assay: Inhibition of CYP2C9 (unknown origin); assay type: ADME
Cytochrome P450 2C9, sequence (P11712 whole entry): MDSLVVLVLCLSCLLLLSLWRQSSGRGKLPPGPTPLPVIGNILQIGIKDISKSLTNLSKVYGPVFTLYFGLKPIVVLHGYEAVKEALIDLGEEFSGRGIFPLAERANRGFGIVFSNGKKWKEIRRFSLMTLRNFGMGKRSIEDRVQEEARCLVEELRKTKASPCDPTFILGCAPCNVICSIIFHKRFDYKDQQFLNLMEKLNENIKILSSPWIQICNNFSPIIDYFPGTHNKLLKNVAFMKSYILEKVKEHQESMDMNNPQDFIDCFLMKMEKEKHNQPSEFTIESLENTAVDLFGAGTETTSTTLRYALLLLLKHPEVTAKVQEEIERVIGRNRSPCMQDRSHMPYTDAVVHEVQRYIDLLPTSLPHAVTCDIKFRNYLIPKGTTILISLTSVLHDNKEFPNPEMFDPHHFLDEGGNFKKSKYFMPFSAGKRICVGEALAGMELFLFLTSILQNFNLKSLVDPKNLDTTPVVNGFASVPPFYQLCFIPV

Cytochrome P450 2D6 = Cytochrome P450 2D6 (Homo sapiens, UniProt P10635); assay: Inhibition of CYP2D6 (unknown origin); assay type: ADME
Cytochrome P450 2D6, sequence (P10635 whole entry): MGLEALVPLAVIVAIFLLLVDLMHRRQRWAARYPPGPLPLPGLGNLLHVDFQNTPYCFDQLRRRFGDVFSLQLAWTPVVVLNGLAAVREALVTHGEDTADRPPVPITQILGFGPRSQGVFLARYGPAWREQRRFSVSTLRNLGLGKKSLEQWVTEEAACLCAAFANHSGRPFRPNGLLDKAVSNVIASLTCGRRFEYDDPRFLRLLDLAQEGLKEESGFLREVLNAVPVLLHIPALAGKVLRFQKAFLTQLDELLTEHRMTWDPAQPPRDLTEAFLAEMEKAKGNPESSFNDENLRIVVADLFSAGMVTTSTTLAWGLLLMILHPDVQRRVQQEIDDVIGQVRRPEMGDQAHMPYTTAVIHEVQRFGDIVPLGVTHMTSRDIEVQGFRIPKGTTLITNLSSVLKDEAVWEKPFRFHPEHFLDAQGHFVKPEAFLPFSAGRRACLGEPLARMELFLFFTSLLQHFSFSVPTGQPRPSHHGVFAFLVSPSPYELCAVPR

[23] = target: Ribosomal protein S6 kinase beta-1 (Homo sapiens, UniProt P23443); assay: Inhibition of p70S6K (unknown origin)
Ribosomal protein S6 kinase beta-1, sequence (P23443 whole entry): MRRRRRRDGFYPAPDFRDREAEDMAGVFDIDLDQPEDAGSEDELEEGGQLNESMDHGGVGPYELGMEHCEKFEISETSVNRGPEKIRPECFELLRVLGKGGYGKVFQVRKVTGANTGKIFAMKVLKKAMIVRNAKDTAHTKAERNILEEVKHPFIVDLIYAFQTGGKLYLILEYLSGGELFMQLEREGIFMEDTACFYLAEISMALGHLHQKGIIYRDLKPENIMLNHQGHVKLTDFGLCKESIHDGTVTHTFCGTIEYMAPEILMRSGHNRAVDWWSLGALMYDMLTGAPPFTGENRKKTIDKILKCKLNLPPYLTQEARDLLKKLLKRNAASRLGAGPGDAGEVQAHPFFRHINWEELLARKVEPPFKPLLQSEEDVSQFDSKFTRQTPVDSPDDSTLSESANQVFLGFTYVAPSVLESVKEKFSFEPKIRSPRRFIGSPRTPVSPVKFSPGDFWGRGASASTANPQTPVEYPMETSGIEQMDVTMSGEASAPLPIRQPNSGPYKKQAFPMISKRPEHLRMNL

Mus musculus [24] = assay: In vivo inhibition of mTORC1-mediated phosphorylation of pS6 at (serine 240/244) in human PC3 cells xenografted into athymic nude mouse at 100 mg/kg, po after 32 hrs by Western blotting analysis relative to control; assay type: functional; conditions: PC-3, 32 h
Method in brief: (§3)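 PC-3 cells grown in DMEM with 20% FBS were implanted subcutaneously at 3 × 10^6 cells in ice-cold HBSS into the hindflank of 5−8 week old male nude mice. At tumor size 200−500 mg, mice received a single oral dose of 100 mg/kg. Plasma and tumors were collected at 1, 4, 8, 16, 24 and 32 h. Tumor lysates from each group (n = 5) were pooled. Phospho-proteins were quantified by Western blot and normalized to α-tubulin.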

Mus musculus [25] = assay: In vivo inhibition of mTORC1-mediated phosphorylation of pS6 at (serine 240/244) in human PC3 cells xenografted into athymic nude mouse at 100 mg/kg, po after 8 hrs by Western blotting analysis relative to control; assay type: functional; conditions: PC-3, 8 h; method in brief: as §3
Mus musculus [26] = assay: In vivo inhibition of mTORC2-mediated phosphorylation of AKT at serine 473 in human PC3 cells xenografted into athymic nude mouse at 100 mg/kg, po after 32 hrs by Western blotting analysis relative to control; assay type: functional; conditions: PC-3, 32 h; method in brief: as §3

- concentration at 8 h [1]: 16.6 µM
- concentration at 4 h [2]: 30.1 µM
- concentration at 1 h [8]: 32.6 µM
- pIC50 [9]: < 5.46
- pIC50 (Focal adhesion kinase 1): < 5.46
- pIC50 [10]: < 5.46
- pIC50 [11]: < 5.46
- Vd [12]: 1.27 L/kg
- half-life [13]: 51.6 min
- AUC(0-inf) [14]: 11 µM·h
- Tmax [15]: 30 min
- Cmax [16]: 1.66 µM
- Cmax [17]: 1.3 µM
- Cp (Plasma): BLD
- concentration at 16 h [19]: 2.74 µM
- Cmax [20]: 9.14 µM
- remaining at 0.5 h [21]: 93%
- fraction unbound at 5 µM [22]: 0.11
- INH (Cytochrome P450 2C9): 10.6 µM
- INH (Cytochrome P450 2D6): > 20 µM
- pIC50 [23]: < 5.46
Compound: Cc1c(C(=O)N2CCOc3ccc(-c4ccc(N)nc4)cc3C2)ccc(S(C)(=O)=O)c1F
- inhibition in vivo at 100 mg/kg (Mus musculus [3]): 98%
- inhibition in vivo at 100 mg/kg (Mus musculus [4]): 41%
- inhibition in vivo at 100 mg/kg (Mus musculus [5]): 10%
- inhibition in vivo at 100 mg/kg (Mus musculus [6]): 43%
- inhibition in vivo at 100 mg/kg (Mus musculus [7]): -2%
- Activity (Mus musculus [18]): 2.2%
- inhibition in vivo at 100 mg/kg (Mus musculus [24]): -20%
- inhibition in vivo at 100 mg/kg (Mus musculus [25]): 91%
- inhibition in vivo at 100 mg/kg (Mus musculus [26]): 10%

— ChEMBL document CHEMBL2331117 (J Med Chem, 2013)
